Test results from ChEMBL document CHEMBL4257443, “The discovery of a potent Nav1.3 inhibitor with good oral pharmacokinetics” (Medchemcomm, 2017).
Active and inactive are the calls of the source. The calls are words filed in the database; no cut-off is given here.

Legend:
Rattus norvegicus [1] = assay: Prodrug conversion in po dosed rat assessed as formation of N-(3-chloro-4-(trifluoromethoxy)benzyl)-3-fluoro-4-(N-thiazol-2-ylsulfamoyl)benzamide; assay type: ADME, organism-based; conditions: in vivo
Cynomolgus monkey [2] = assay: Toxicity in cynomolgus monkey assessed as change in heart rate at 30 mg/kg; assay type: organism-based, Macaca fascicularis; conditions: in vivo
Cynomolgus monkey [3] = assay: Toxicity in cynomolgus monkey assessed as change in systolic blood pressure at 30 mg/kg; assay type: organism-based, Macaca fascicularis; conditions: in vivo
Cynomolgus monkey [4] = assay: Toxicity in cynomolgus monkey assessed as change in diastolic blood pressure at 30 mg/kg; assay type: organism-based, Macaca fascicularis; conditions: in vivo
Cynomolgus monkey [5] = assay: Toxicity in cynomolgus monkey assessed as effect on ECG parameters at 30 mg/kg; assay type: organism-based, Macaca fascicularis; conditions: in vivo
Cynomolgus monkey [6] = assay: Toxicity in cynomolgus monkey assessed as change in left ventricular pressure parameters at 30 mg/kg; assay type: organism-based, Macaca fascicularis; conditions: in vivo
Rattus norvegicus [7] = assay: Antipain activity in tibial nerve transection surgery model of rat assessed as reduction of noxious pinch evoked activity at 3 to 10 mg/kg administered as iv bolus dose measured every 15 mins for 30 mins; assay type: functional, organism-based
How it was run: (§1)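 Rats had tibial nerve transection 2–3 weeks before recording. Under isoflurane anaesthesia (5% in O2) in a stereotaxic frame, body temperature was held at 37 °C and L4-5 spinal segments were exposed by laminectomy. After stable baseline responses, compound was given as an IV bolus, with effects assessed every 15 min for up to 30 min per dose. Treatment was randomised and blinded, and dry blood spots were taken for plasma exposure.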

Rattus norvegicus [8] = assay: Antipain activity in tibial nerve transection surgery model of rat assessed as reduction of innocuous brush evoked activity at 3 to 10 mg/kg administered as iv bolus dose measured every 15 mins for 30 mins; assay type: functional, organism-based; how it was run: as §1
Rattus norvegicus [9] = assay: Antipain activity in tibial nerve transection surgery model of rat assessed as reduction of mechanical punctate stimuli evoked activity at 3 to 10 mg/kg administered as iv bolus dose measured every 15 mins for 30 mins; assay type: functional, organism-based; how it was run: as §1
Rattus norvegicus [10] = assay: Antipain activity in tibial nerve transection surgery model of rat assessed as reduction of heat evoked activity at 3 to 10 mg/kg administered as iv bolus dose measured every 15 mins for 30 mins; assay type: functional, organism-based; how it was run: as §1

Drug metabolism (Rattus norvegicus [1]): Metabolite_Detected
Structure (SMILES): O=C(NCc1ccc(OC(F)(F)F)c(Cl)c1)c1ccc(S(=O)(=O)/N=c2\sccn2COP(=O)(O)O)c(F)c1
Activity (Cynomolgus monkey [2]): Non-Toxic | Activity (Cynomolgus monkey [3]): Non-Toxic | Activity (Cynomolgus monkey [4]): Non-Toxic | Activity (Cynomolgus monkey [5]): Non-Toxic | Activity (Cynomolgus monkey [6]): Non-Toxic | Activity (Rattus norvegicus [7]): Active | Activity (Rattus norvegicus [8]): inactive | Activity (Rattus norvegicus [9]): inactive | Activity (Rattus norvegicus [10]): inactive
